In PubChem BioAssay AID1885 (Broad Institute, 2009):
The campaign covered roughly 300,000 compounds. About 4,400 (1.5%) were called active. The full list was thinned out, with actives kept by preference. Values without a mark were called inactive.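 How the source made its calls: active means mean inhibition across valid replicates above about 55% (limit read from the data); inconclusive means mean below that limit but half or more replicates reach it; inactive means mean below it, under half of replicates reach it.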

Experiment: inhibitors of intracellular T. cruzi growth, primary screen, luminescence, NIH3T3 host cells (AID 1885);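 further: signal also drops with host cell toxicity which is not excluded here; 0% = plate median of DMSO wells and 100% = zero luminescence signal; higher percent means less beta-gal luminescence so fewer parasites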
Conditions: T. cruzi beta-gal in NIH3T3, luminescence, 90 h; active compounds read high; concentration not given here
How it was run: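 assay system = mouse NIH/3T3 fibroblasts infected with β-gal-expressing T. cruzi Tulahuen C4 | input = 5,000 NIH/3T3 host cells per well | buffer or medium = DMEM plus 2% FBS | timing = 3 h host attachment, then at least 90 h co-culture | measured by = GalScreen luminescence, 60 min | evaluation = luminescence reflecting intracellular parasite burden, expressed as percent inhibition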

Row | SMILES | inhibition
1 | O=C(Nc1cccc2cccnc12)c1cccc(Cl)c1 | -33.4%
2 | CN1CCN(NC(=O)c2ccc(S(=O)(=O)N3CCCCCC3)cc2)CC1 | 68.3% (active)
3 | O=C(COc1cccc2ccccc12)Nc1cc(S(=O)(=O)N2CCOCC2)ccc1N1CCOCC1 | 2.7%
4 | CC(=O)c1ccc(NC(=O)c2sc3nc4n(c(=O)c3c2C)CCCCC4)cc1 | -12.8%
5 | COc1cccc(NC(=O)CN(C)C(=O)CSC(=S)N2CCCC2)c1 | -6.94%
6 | OCC(O)CN(c1ccccc1)c1ccccc1 (stereo not drawn) | -11.6%
7 | CCOc1cc(C(=O)O)ccc1OCCOc1ccccc1 | 3.5%
8 | CCCCCC(=O)N1CCN(S(=O)(=O)c2ccc3c(c2)OCCCO3)CC1 | -5.19%
9 | COc1ccc(N2CC(NS(=O)(=O)c3ccc4ccccc4c3)CC2=O)cc1 (stereo not drawn) | -4.61%
10 | CC(C)(C)n1cnnc1Sc1ccc([N+](=O)[O-])cn1 | -5.35%
11 | Cc1nn(C)cc1/C=N/NC(=O)c1sc2ccccc2c1Cl | -4.55%
12 | OC(COc1ccc(Br)cc1)CN1CCCC1 (stereo not drawn) | 10.2%
13 | Oc1ccc(CN2CCN(c3ncccn3)CC2)cc1 | -5.02%
14 | O=C(Nc1cc(-c2nc3ncccc3o2)ccc1Cl)c1ccco1 | -11%
15 | CCn1c(-c2cc(OC)ccc2OC)csc1=Nc1c(C)n(C)n(-c2ccccc2)c1=O | 13.7%
16 | CCN(CC)CCn1cnc2c1c(=O)[nH]c(=O)n2Cc1ccccc1 | -8.26%
17 | Clc1ccc(-c2cc(C3CCNCC3)[nH]n2)c(Cl)c1 | 65.5% (active)
18 | Cc1cc(C)c2nc(-c3ccco3)cc(C(=O)O)c2c1 | -8.53%
19 | COc1ccc(CNC(=O)CNC(=O)c2sc3ccccc3c2Cl)cc1OC | 13.1%
20 | CCN(C(=O)CSc1nnnn1-c1ccccc1OC)C1CCS(=O)(=O)C1 (stereo not drawn) | -11.8%

Row | SMILES | inhibition
21 | CCC(=O)/C(=C(/O)c1ccccc1)c1nc2ccccc2[nH]1 | 3.53%
22 | CC(Nc1nc(N2CCCC2)nc2ccccc12)c1ccccc1 (stereo not drawn) | 58.1% (active)
23 | Cc1cccc(NC(=O)Nc2cccc(Oc3c(F)c(F)c(F)c(F)c3F)c2)c1 | 68.5% (active)
24 | CCc1ccccc1NC(=O)CN(C)S(=O)(=O)c1ccc2c(c1)c(=O)n(C)c(=O)n2C | -4.15%
25 | Cc1ccc(NC(=O)c2c(NC(=O)CCC(=O)O)sc3c2CCCCC3)cc1 | -8.68%
26 | O=C(CSc1ncccn1)NCCc1ccccc1 | -13.3%
27 | Cc1c(NC(=O)C(C)OC(=O)c2c3c(nc4ccccc24)CCC(C)C3)c(=O)n(-c2ccccc2)n1C (stereo not drawn) | -9.27%
28 | COc1ccc(OC)c(C(c2nnnn2C(C)(C)C)N2CCc3ccccc3C2)c1 (stereo not drawn) | 63.1% (active)
29 | CCCSc1nc2sc3c(c2c(=O)n1-c1ccc(OC)cc1)CCN(C)C3 | 57.4% (active)
30 | CCCc1nc(NCc2ccc3c(c2)OCO3)c2nnn(Cc3ccccc3Cl)c2n1 | 11.9%
31 | CC(C)(C)N1C(=O)[C@H]2[C@@H](c3ccc(Br)cc3)N3C(=O)N(c4cccc(Cl)c4)C(=O)[C@@]3(C)[C@H]2C1=O | -6.33%
32 | COc1ccc2oc(=O)cc(-c3cc4ccccc4o3)c2c1 | 0.932%
33 | CC(=O)NCCC(=O)Nc1nc(-c2ccc3c(c2)OCCO3)cs1 | -11.7%
34 | CC(C)(C)[C@H]1C=C(C(=O)NCc2ccccc2)O[C@@H](OCc2ccc(CO)cc2)C1 | 7.55%
35 | CCN(CC)C(=O)CSC1c2ccccc2C(=O)N1c1ccccc1 (stereo not drawn) | -17.2%
36 | O=[N+]([O-])c1ccccc1OCCCCN1CCCCC1 | 1.28%
37 | Cc1ccc(-n2c(SCC(=O)N3c4ccccc4Sc4ccccc43)nnc2-c2ccncc2)cc1 | 63.1% (active)
38 | NC(=O)c1ccc(NC(=O)COC(=O)c2c3c(nc4ccccc24)/C(=C\c2ccc4c(c2)OCO4)CCC3)cc1 | 69.5% (active)
39 | Cc1cc(Nc2cc(N3CCN(C)CC3)nc(Sc3ccc(NC(=O)C4CC4)cc3)n2)n[nH]1 | 26.9%
40 | O=C(COc1ccc(Br)cc1F)NC1CCN(Cc2ccccc2)CC1 | 38.4%

Row | SMILES | inhibition
41 | O=C(Nc1ccc(C(=O)O)cc1)/C(=C\c1ccccc1)NC(=O)c1ccc(Br)cc1 | -8.09%
42 | CCN1CCN(c2ccc(S(=O)(=O)N3CCCCC3)cc2NC(=O)c2cccc(NC(C)=O)c2)CC1 | 0.05%
43 | Cc1cc(C(=O)N/N=C/c2ccc(N3CCOCC3)cc2)c(C)o1 | 0.447%
44 | FC(F)(F)c1cccc(-c2nc(COc3ccc(Cl)cc3Cl)no2)c1 | 1.05%
45 | Cc1cc(Cl)ccc1OCc1nc(-c2ccncc2)no1 | 74.8% (active)
46 | O=S(=O)(NCCc1csc(-c2ccccc2)n1)c1cccnc1 | 8.42%
47 | O=C(CSc1ccc(-c2ccc(Br)cc2)nn1)NCC1CCCO1 (stereo not drawn) | -13.2%
48 | Cc1cc(OCC(=O)NC2CCN(C)CC2)ccc1[N+](=O)[O-] | 49.2%
49 | COc1ccc(C2=NN(C(=O)c3cccnc3)C(c3ccccc3)C2)cc1 (stereo not drawn) | 3.02%
50 | CCC(C)N(C(=O)Cn1nc(C)c([N+](=O)[O-])c1C)C1CCS(=O)(=O)C1 (stereo not drawn) | -2.7%
51 | CNC(=O)c1ccc(NC(=O)c2cccc(C(F)(F)F)c2)cc1 | -8.58%
52 | CC(C)c1cc(C(N)=O)c(NC(=O)c2cccc(COc3ccc(Br)cc3)c2)s1 | 60.2% (active)
53 | CC(C)(C)NC(=O)CN1CCC(NC(=O)C23CC4CC(CC(C4)C2)C3)CC1 | 26.6%
54 | COc1ccccc1C(=O)NC(=O)COC(=O)C1CC1 | 5.64%
55 | CN=c1scc(-c2cc(OC)ccc2OC)n1/N=C/c1c(C)[nH]c2ccccc12 | 73.4% (active)
56 | Cc1sc2ncnc(N3CCC(C(=O)Nc4nc5ccc(Cl)cc5s4)CC3)c2c1C | 27%
57 | CC1(C)Cc2c(C#N)c(SCc3nc4ccccc4[nH]3)nc(N3CCOCC3)c2CO1 | 23.1%
58 | O=C(OCC(=O)N1CCCC1=O)c1cc(S(=O)(=O)N2CCOCC2)ccc1Cl | -8.41%
